Results from ChEMBL document CHEMBL5252539, “In vitro biological evaluation of new antimycobacterial salicylanilide-tuftsin conjugates” (Eur J Med Chem, 2017).
≈ marks a conversion by molar mass, not a printed value. Calls of active or inactive are those of the source. The rule behind the calls is not given here. *1 amine or outer side, *2 acyl side, *3 side chain or, on linkers, in order; H or OH if unused. Where a SMILES comes first, the peptide text is derived from it. [ ]: non-standard residue; d: D form. The star is where a group is joined. X1 = C/C(=N\OCC(=O)[*:2])c1ccc(N[*:1])cc1; Benzoyl(5-Br-2-OH) = O=C(c1cc(Br)ccc1O)*; X3 = O=C(c1cc(Cl)ccc1O)*

Key:
[1] = Selectivity index, ratio of IC50 for cytostatic activity against human HepG2 cells to MIC for antimycobacterial activity against Mycobacterium tuberculosis H37Rv ATCC 27294; type: toxicity, cell-based; conditions: read-out: Selectivity Index
Summary of the method: (§1)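 MTT assay on MonoMac6 or HepG2 cells after 24 h exposure, top concentration 200 µM. SI = IC50 (µM)/MIC (µM) against H37Rv from the 4-week Sula medium assay.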

[2] = Selectivity index, ratio of IC50 for cytostatic activity against human MONO-MAC-6 cells to MIC for antimycobacterial activity against Mycobacterium tuberculosis H37Rv ATCC 27294; type: toxicity, cell-based; conditions: read-out: Selectivity Index; summary of the method: as §1
HepG2 = experiment: Cytostatic activity against human HepG2 cells assessed as reduction in cell viability incubated for 24 hrs by MTT assay; type: functional, cell-based; conditions: HepG2, 24 h
Summary of the method: (§2)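 MTT viability assay after 24 h exposure of MonoMac6 human monocytic cells or HepG2 human hepatocellular carcinoma cells. Top concentration 200 μM. IC50 taken from dose-response curves as the concentration reducing viability to 50% of maximal.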

[3] = Stability in rat liver lysosomal homogenate assessed as drug degradation at 50 uM and measured upto 24 hrs by HPLC-MS analysis; type: ADME, subcellular, Lysosome; conditions: tissue homogenate
Summary of the method: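 Conjugates incubated in rat liver lysosomal homogenate. Reaction mixtures sampled at 5 min, 1 h, 2 h, 4 h, 8 h and 24 h and analysed by HPLC-MS (chromatograms and mass spectra) to identify intact conjugate, fragments and cleavage sites.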

MONO-MAC-6 = experiment: Cytostatic activity against human MONO-MAC-6 cells assessed as reduction in cell viability incubated for 24 hrs by MTT assay; type: functional, cell-based; conditions: MONO-MAC-6, 24 h; summary of the method: as §2
[4] = tested on: Mycobacterium tuberculosis; experiment: […] antimycobacterial activity against Mycobacterium tuberculosis H37Rv ATCC 27294 infected in human MONO-MAC-6 cells assessed as reduction in colony forming unit at 125 uM for 6 days by colony counting based analysis; type: functional, organism-based; conditions: time 6.0 day
Summary of the method: (§3)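 MonoMac6 monolayers infected with H37Rv, then treated with compound at 125 or 250 µM for 3 days. Treatment repeated with fresh compound solution for another 3 days. Intracellular bacteria quantified as CFU against untreated infected cells.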

[5] = tested on: Mycobacterium tuberculosis; experiment: Antimycobacterial activity against Mycobacterium tuberculosis H37Rv ATCC 27294 assessed as reduction in colony forming unit after 28 days by serial dilution method; type: functional, organism-based; conditions: time 28.0 day
Summary of the method: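 After the 4-week MIC incubation in Sula semisynthetic medium (pH 6.5), growth inhibition confirmed by plating on Löwenstein-Jensen solid medium and counting colony forming units.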

[6] = tested on: Mycobacterium tuberculosis; experiment: Antimycobacterial activity against Mycobacterium tuberculosis H37Rv ATCC 27294 assessed as reduction in bacterial growth after 28 days by serial dilution method; type: functional; conditions: H37Rv ATCC 27294, 672 h, time 28 day
Summary of the method: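 Broth MIC in Sula semisynthetic medium, pH 6.5; 4-week incubation, with 21-day values […] where indicated. Drug-free inoculated bacteria served as growth control. MIC also expressed as drug content (µg/mL) = MIC (µM) × average SAL molar mass × number of SAL per conjugate / 1000.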

[7] = tested on: Mycobacteroides abscessus; experiment: Antimycobacterial activity against Mycobacterium abscessus ATCC 19977 assessed as reduction in colony forming unit after 7 days by serial dilution method; type: functional, organism-based; conditions: time 7.0 day
Summary of the method: (§4)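 MIC determined in Sula semisynthetic medium, pH 6.5, 1 week incubation. Growth inhibition confirmed by plating on Löwenstein-Jensen solid medium and counting CFU. Bacteria inoculated without drug served as growth control.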

[8] = tested on: Mycobacterium tuberculosis; experiment: […] antimycobacterial activity against Mycobacterium tuberculosis H37Rv ATCC 27294 infected in human MONO-MAC-6 cells assessed as reduction in colony forming unit at 250 uM for 6 days by colony counting based analysis; type: functional, organism-based; conditions: time 6.0 day; summary of the method: as §3
[9] = tested on: Mycobacteroides abscessus; experiment: Antimycobacterial activity against Mycobacterium abscessus ATCC 19977 assessed as reduction in bacterial growth after 7 days by serial dilution method; type: functional; conditions: ATCC 19977, 168 h, time 7 day; summary of the method: as §4

Structure (SMILES)	selectivity ratio [1]	selectivity ratio [2]	IC50 (HepG2)	Stability [3]	IC50 (MONO-MAC-6)	Activity [4]	Activity [5]	MIC [6]	Activity [7]	Activity [8]	MIC [9]
C/C(=N\OCC(=O)N[C@H](C(=O)N[C@@H](CCCCN)C(=O)N1CCC[C@H]1C(=O)N1CCC[C@H]1C(=O)N[C@@H](CCCNC(=N)N)C(=O)O)[C@@H](C)O)c1ccc(NC(=O)c2cc(Br)ccc2O)cc1	> 9.9	> 9.9	> 200 µM	Unstable	> 200 µM						
C/C(=N\OCC(=O)N[C@H](C(=O)N[C@@H](CCCCN)C(=O)N1CCC[C@H]1C(=O)N[C@@H](CCCCN)C(=O)NCC(=O)N[C@H](C(=O)N[C@@H](CCCCN)C(=O)N1CCC[C@H]1C(=O)N[C@@H](CCCCN)C(=O)NCC(=O)N[C@H](C(=O)N[C@@H](CCCCN)C(=O)N1CCC[C@H]1C(=O)N[C@@H](CCCCN)C(=O)NCC(=O)N[C@H](C(=O)N[C@@H](CCCCN)C(=O)N1CCC[C@H]1C(=O)N[C@@H](CCCCN)C(=O)NCC(N)=O)[C@@H](C)O)[C@@H](C)O)[C@@H](C)O)[C@@H](C)O)c1ccc(NC(=O)c2cc(Cl)ccc2O)cc1 (X3-[X1]TKPKGTKPKGTKPKGTKPKG-NH2)	> 2.4	> 2.4	> 200 µM		> 200 µM	Active	Active	83 µM (≈ 200 µg/mL)	Active	Active	41.5 µM (≈ 99.9 µg/mL)
C/C(=N\OCC(=O)NCC(=O)N[C@@H](Cc1ccccc1)C(=O)N[C@@H](CC(C)C)C(=O)NCC(=O)N[C@H](C(=O)N[C@@H](CCCCN)C(=O)N1CCC[C@H]1C(=O)N[C@@H](CCCCN)C(=O)NCC(N)=O)[C@@H](C)O)c1ccc(NC(=O)c2cc(Br)ccc2O)cc1 ({Benzoyl(5-Br-2-OH)}-[X1]GFLGTKPKG-NH2)	5.3	> 6.5	163 µM	Unstable	> 200 µM	Active	Active	31 µM (≈ 40.1 µg/mL)	Active	Active	155 µM (≈ 200 µg/mL)
C/C(=N\OCC(=O)NCC(=O)N[C@@H](Cc1ccccc1)C(=O)N[C@@H](CC(C)C)C(=O)NCC(=O)N[C@H](C(=O)N[C@@H](CCCCN)C(=O)N1CCC[C@H]1C(=O)N[C@@H](CCCCN)C(=O)NCC(=O)O)[C@@H](C)O)c1ccc(NC(=O)c2cc(Br)ccc2O)cc1 ({Benzoyl(5-Br-2-OH)}-[X1]GFLGTKPKG-OH)	1.3	> 4.3	58 µM		> 200 µM	inactive	Active	46.4 µM (≈ 60 µg/mL)	Active	Active	155 µM (≈ 200 µg/mL)
C/C(=N\OCC(=O)N[C@H](C(=O)N[C@@H](CCCCN)C(=O)N1CCC[C@H]1C(=O)N[C@@H](CCCCN)C(=O)NCC(=O)O)[C@@H](C)O)c1ccc(NC(=O)c2cc(Br)ccc2O)cc1 ({Benzoyl(5-Br-2-OH)}-[X1]TKPKG-OH)	2.9	> 3.1	191 µM	Unstable	> 200 µM	Active	Active	65.3 µM (≈ 60 µg/mL)	Active	Active	218 µM (≈ 200 µg/mL)
C/C(=N\OCC(=O)N[C@H](C(=O)N[C@@H](CCCCN)C(=O)N1CCC[C@H]1C(=O)N[C@@H](CCCNC(=N)N)C(=O)O)[C@@H](C)O)c1ccc(NC(=O)c2cc(Br)ccc2O)cc1 ({Benzoyl(5-Br-2-OH)}-[X1]TKPR-OH)	> 4.4	> 4.4	> 200 µM	Unstable	> 200 µM	Active	Active	45 µM (≈ 40 µg/mL)	Active	Active	225 µM (≈ 200 µg/mL)
